Measured values: ChEMBL document CHEMBL1121519, “Basic antiinflammatory compounds. N,N',N''-Trisubstituted guanidines” (J Med Chem, 1980)

Legend:
Rattus norvegicus [1] = assay: Minimum effective dose against adjuvant arthritis on therapeutic dosing (peroral administration); type: functional; settings: po, read-out: MED
How it was run: (§1)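 Female Lewis rats given adjuvant arthritis by plantar M. butyricum in mineral oil. Oral daily dosing either from adjuvant day to day 28 (continuous), day 16 to day 28 (therapeutic), or day 5 pre- to day 5 postadjuvant (prophylactic). MED: lowest dose producing significant (p < 0.05) inhibition of noninjected paw swelling on day 28, by plethysmometry.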

Rattus norvegicus [2] = assay: Minimum effective dose against adjuvant arthritis on administration); type: functional; settings: read-out: MED; how it was run: as §1
Rattus norvegicus [3] = assay: Effective dose against analgesic activity (peroral administration); type: functional; settings: po
Rattus norvegicus [4] = assay: Effective dose against gastroulcerogenic activity (peroral administration); type: functional; settings: po
How it was run: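 Groups of six Sprague-Dawley rats given oral doses once daily for 3 days; inner stomach surface examined for lesions 24 h after last dose. ED50 is the dose giving macroscopically visible lesions in 50% of rats.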

Rattus norvegicus [5] = assay: Tested for percent inhibition of carrageenan paw edema in rat, administered orally at a dose of one tenth of oral lethal dose in mice; type: functional
How it was run: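 Sprague-Dawley rats fasted 18 h; compound suspended in 0.5% carboxymethylcellulose, given orally 1 h before 0.1 mL of 1% carrageenan suspension injected into the plantar tissue of the right hind paw. Paw swelling measured by mercury-displacement plethysmometry 3 h after carrageenan, treated versus controls. Mouse oral LD50 was from the Litchfield-Wilcoxon method with four mice per dose.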

Rattus norvegicus [6] = assay: Effective dose against nystatin edema(peroral administration); type: functional; settings: po
Rattus norvegicus [7] = assay: Effective dose against carrageenan edema(peroral administration); type: functional; settings: po
How it was run: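 Sprague-Dawley rats fasted 18 h, dosed orally in 0.5% carboxymethylcellulose suspension 1 h before 0.1 mL of 1% carrageenan into right hind paw plantar tissue. Paw swelling in treated versus control rats measured 3 h post-carrageenan by mercury-displacement plethysmometry; ED50 given in mg/kg po.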

Rattus norvegicus [8] = assay: Minimum effective dose against adjuvant arthritis on prophylactic dosing (peroral administration); type: functional; settings: po, read-out: MED; how it was run: as §1
[9] = Lethal dose in mice determined by Litchfield and Wilcoxon methods after peroral administration.; type: toxicity, organism-based; settings: mouse, in vivo, po
How it was run: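 Median lethal dose found after oral dosing of mice, four mice per dose level, and calculated by the Litchfield–Wilcoxon method.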

Rattus norvegicus [10] = species: Rattus norvegicus; assay: Minimum effective dose is the lowest dose preventing any futher increase in body temperature; type: functional; settings: read-out: MED
How it was run: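 Antipyretic test, oral dosing; MED defined as the lowest dose preventing any further increase of body temperature.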

[11] = target: T1, Cyclooxygenase (Bos taurus) (UniProt O62664+O62698); assay: Inhibition of prostaglandin synthetase in bovine seminal vesicle microsomes using Beckman liquid scintillation counter at 10 e-5 M; settings: Microsome
Rattus norvegicus [12] = species: Rattus norvegicus; assay: Tested for enhancement in the rat paw injected with carrageenan.; type: functional
Rattus norvegicus [13] = assay: Percent inhibition of carrageenan paw edema in rat, administered orally at a dose of one tenth of oral lethal dose in mice; type: functional
How it was run: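 1 h later, 0.1 mL of 1% carrageenan was injected into the right hind-paw plantar tissue. Paw swelling was measured by mercury-displacement plethysmometry 3 h after carrageenan, compared with controls.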

[14] = Toxic score (3) was measured as lethal dose in orally administered mice; type: toxicity, organism-based; settings: mouse, in vivo, po
How it was run: (§2)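 Score derived from mouse oral LD50 (Litchfield–Wilcoxon, four mice per dose), in mg/kg: >1000 = 3; 500-1000 = 2; <500 = 1.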

Rattus norvegicus [15] = species: Rattus norvegicus; assay: Tested for inhibition in the rat paw not injected with […].; type: functional; design: concentration or dose not given beside the values
How it was run: (§3)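 Adjuvant-induced arthritis, female Lewis rats, six per group: M. butyricum in mineral oil (3 mg/mL, 0.1 mL) injected into right hind paw plantar tissue. Daily oral dosing from adjuvant day to day 28, 10 or 5 (mg/kg)/day according to mouse oral LD50 (≥1000 or <1000 mg/kg). Injected and noninjected paw swelling read by mercury-displacement plethysmometry on day 28.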

Rattus norvegicus [16] = species: Rattus norvegicus; assay: Average percent inhibition (arthritis score=0) of the swelling of both injected and non injected paw was measured; type: functional
How it was run: (§4)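 Adjuvant arthritis in inbred female Lewis rats, groups of six, acclimatized 2 weeks. Arthritis induced by injecting 0.1 mL M. butyricum in mineral oil (3 mg/mL) into right hind paw plantar tissue. Oral dosing daily from adjuvant day to day 28: 10 (mg/kg)/day if mouse oral LD50 ≥1000 mg/kg, else 5 (mg/kg)/day. Swelling of injected and noninjected paws measured day 28 by mercury-displacement plethysmometry; mean percent inhibition scored 0–3.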

Rattus norvegicus [17] = assay: Total score is the sum of scores obtained in the adjuvant arthritis, acute toxicity, carrageenan edema, and prostaglandin synthetase assay; type: functional
[18] = target: T1, Cyclooxygenase (Bos taurus); assay: Tested for Prostaglandin synthetase inhibition in Bovine seminal vesicle microsomes using Beckman liquid scintillation counter at 10 e-5 M; type: functional; settings: Microsome
Rattus norvegicus [19] = species: Rattus norvegicus; assay: Tested for enhancement in the rat paw not injected with carrageenan.; type: functional
Rattus norvegicus [20] = species: Rattus norvegicus; assay: Tested for inhibition in the rat paw injected with carrageenan.; type: functional; design: concentration or dose not given beside the values
Rattus norvegicus [21] = species: Rattus norvegicus; assay: Average percent inhibition (arthritis score=1) of the swelling of both injected and non injected paw was measured;values ranges from: […]-[…]; type: functional
Rattus norvegicus [22] = assay: Tested for inhibition at the dose of 5(mg/kg)/day in the rat paw not injected with carrageenan.; type: functional; settings: in the assay text read “adjuvant” for “carrageenan”; how it was run: as §3
[23] = Toxic score (1) was measured as lethal dose in orally administered mice; type: toxicity, organism-based; settings: in vivo, po; how it was run: as §2
Rattus norvegicus [24] = species: Rattus norvegicus; assay: Average percent inhibition (arthritis score=3) of the swelling of both injected and non injected paw was measured; type: functional; how it was run: as §4
Rattus norvegicus [25] = species: Rattus norvegicus; assay: Average percent inhibition of the swelling of both injected and non injected paw was measured; […]; type: functional
Rattus norvegicus [26] = species: Rattus norvegicus; assay: Average percent inhibition (arthritis score)of the swelling of both injected and non injected paw was measured; type: functional; how it was run: as §4
[27] = target: T1, Cyclooxygenase (Bos taurus); assay: Tested for Prostaglandin Synthetase inhibition in Bovine seminal vesicle microsomes using Beckman liquid scintillation counter at 10 e-5 M; settings: Microsome

COc1ccc2c(c1)c(CC(=O)O)c(C)n2C(=O)c1ccc(Cl)cc1 [INDOMETHACIN]
minimal effective dose (Rattus norvegicus [1]): < 1 mg/kg
minimal effective dose (Rattus norvegicus [2]): 1 mg/kg
ED50 (Rattus norvegicus [3]): 6.5 mg/kg
ED50 (Rattus norvegicus [4]): 4.6 mg/kg
LD50 (Rattus norvegicus [5]): 12 mg/kg
ED50 (Rattus norvegicus [6]): > 6 mg/kg
ED50 (Rattus norvegicus [7]): 3.5 mg/kg
minimal effective dose (Rattus norvegicus [8]): 2 mg/kg
LD50 [9]: 24.3 mg/kg
minimal effective dose (Rattus norvegicus [10]): 1.6 mg/kg

CC(C)(C)/N=C(\Nc1nccs1)Nc1cc(C(F)(F)F)nc2ccccc12
inhibition [11]: 75.4%
Enhancement (Rattus norvegicus [12]): 6%
Inhibition (Rattus norvegicus [13]): 28%
LD50 [14]: > 1000 mg/kg
LD50 [9]: > 1000 mg/kg
Inhibition (Rattus norvegicus [15]): 2%
Inhibition (Rattus norvegicus [16]): <10%
Total score (Rattus norvegicus [17]): 7

Cc1cc(N/C(=N/C(C)(C)C)NC2NC=CS2)c2ccccc2n1 (stereo unspecified)
Inhibition (Rattus norvegicus [13]): 41%
LD50 [9]: 200 mg/kg
inhibition [18]: 1.3%

Cc1ccc2nc(C)cc(N/C(=N/C3CCCCC3)Nc3nccs3)c2c1
inhibition [11]: 0.6%
Enhancement (Rattus norvegicus [12]): 21%
Inhibition (Rattus norvegicus [13]): 65%
LD50 [14]: > 1000 mg/kg
LD50 [9]: > 1000 mg/kg
Inhibition (Rattus norvegicus [15]): 0%
Inhibition (Rattus norvegicus [16]): <10%
Total score (Rattus norvegicus [17]): 6

Cc1cc(N/C(=N/C2CCCCC2)Nc2nc3ccccc3s2)c2ccccc2n1
inhibition [11]: 76.1%
Enhancement (Rattus norvegicus [12]): 7%
Inhibition (Rattus norvegicus [13]): 1%
LD50 [14]: > 1000 mg/kg
LD50 [9]: > 1000 mg/kg
Inhibition (Rattus norvegicus [16]): <10%
Total score (Rattus norvegicus [17]): 6
Enhancement (Rattus norvegicus [19]): 4%

CCCCC/N=C(\Nc1nccs1)Nc1cc(C)nc2ccccc12
inhibition [11]: -37%
Inhibition (Rattus norvegicus [20]): 19%
Inhibition (Rattus norvegicus [13]): 62%
LD50 [14]: > 1000 mg/kg
LD50 [9]: 400 mg/kg
Inhibition (Rattus norvegicus [21]): 29%
Total score (Rattus norvegicus [17]): 7
Enhancement (Rattus norvegicus [19]): 4%

Cc1cc(N/C(=N\C(C)(C)C)Nc2nccs2)c2ccccc2n1
inhibition [11]: 100%
Inhibition (Rattus norvegicus [13]): 34%
Inhibition (Rattus norvegicus [22]): 60%
LD50 [23]: < 500 mg/kg
LD50 [9]: 200 mg/kg
Total score (Rattus norvegicus [17]): 8
Inhibition (Rattus norvegicus [24]): >=50%

Cc1cc(N/C(=N/C(C)(C)C)Nc2cccs2)c2ccccc2n1
inhibition [11]: 37.2%
Inhibition (Rattus norvegicus [20]): 16%
Inhibition (Rattus norvegicus [13]): 73%
LD50 [14]: > 1000 mg/kg
LD50 [9]: > 1000 mg/kg
Inhibition (Rattus norvegicus [15]): 26%
Inhibition (Rattus norvegicus [25]): 29%
Total score (Rattus norvegicus [17]): 8

Cc1cc(N/C(=N\CC(C)(C)C)Nc2nccs2)c2ccccc2n1
inhibition [11]: 31.1%
Inhibition (Rattus norvegicus [20]): 31%
Inhibition (Rattus norvegicus [13]): 66%
LD50 [9]: 600 mg/kg
Inhibition (Rattus norvegicus [21]): 29%
Inhibition (Rattus norvegicus [15]): 29%
Total score (Rattus norvegicus [17]): 7

CCC(C)(C)/N=C(/Nc1nccs1)Nc1cc(C)nc2ccccc12
inhibition [11]: 100%
Inhibition (Rattus norvegicus [20]): 59%
Inhibition (Rattus norvegicus [13]): 53%
LD50 [23]: < 500 mg/kg
LD50 [9]: 400 mg/kg
Inhibition (Rattus norvegicus [15]): 55%
Inhibition (Rattus norvegicus [26]): >=50%
Total score (Rattus norvegicus [17]): 9

Cc1cc(N/C(=N/C2CCCCC2)NC2NC=CS2)c2ccccc2n1 (stereo unspecified)
inhibition [27]: 12.6%
Inhibition (Rattus norvegicus [13]): 33%
LD50 [9]: > 1000 mg/kg

Cc1csc(/N=C(\Nc2cc(C)nc3ccccc23)NC(C)(C)C)n1
inhibition [11]: 95.1%
Inhibition (Rattus norvegicus [20]): 53%
Inhibition (Rattus norvegicus [13]): 31%
LD50 [14]: > 1000 mg/kg
LD50 [9]: 600 mg/kg
Inhibition (Rattus norvegicus [15]): 59%
Total score (Rattus norvegicus [17]): 9
Inhibition (Rattus norvegicus [24]): >=50%
